Laboratory results as given in ChEMBL document CHEMBL1149569, “Aminopyrrolidineamide inhibitors of site-1 protease” (Bioorg Med Chem Lett, 2007).
Values belong to the compound of their own block, whether it stands above or below them. Activity calls are given as the source filed them. No cut-off for these calls is given here.

Assays:
[1] = target: T1, Membrane-bound transcription factor site-1 protease (Homo sapiens, UniProt Q14703); assay: Inhibition of human S1P expressed in CHOK1 cells; type: cell-based, CHO-K1
T1 sequence (Q14703 whole entry): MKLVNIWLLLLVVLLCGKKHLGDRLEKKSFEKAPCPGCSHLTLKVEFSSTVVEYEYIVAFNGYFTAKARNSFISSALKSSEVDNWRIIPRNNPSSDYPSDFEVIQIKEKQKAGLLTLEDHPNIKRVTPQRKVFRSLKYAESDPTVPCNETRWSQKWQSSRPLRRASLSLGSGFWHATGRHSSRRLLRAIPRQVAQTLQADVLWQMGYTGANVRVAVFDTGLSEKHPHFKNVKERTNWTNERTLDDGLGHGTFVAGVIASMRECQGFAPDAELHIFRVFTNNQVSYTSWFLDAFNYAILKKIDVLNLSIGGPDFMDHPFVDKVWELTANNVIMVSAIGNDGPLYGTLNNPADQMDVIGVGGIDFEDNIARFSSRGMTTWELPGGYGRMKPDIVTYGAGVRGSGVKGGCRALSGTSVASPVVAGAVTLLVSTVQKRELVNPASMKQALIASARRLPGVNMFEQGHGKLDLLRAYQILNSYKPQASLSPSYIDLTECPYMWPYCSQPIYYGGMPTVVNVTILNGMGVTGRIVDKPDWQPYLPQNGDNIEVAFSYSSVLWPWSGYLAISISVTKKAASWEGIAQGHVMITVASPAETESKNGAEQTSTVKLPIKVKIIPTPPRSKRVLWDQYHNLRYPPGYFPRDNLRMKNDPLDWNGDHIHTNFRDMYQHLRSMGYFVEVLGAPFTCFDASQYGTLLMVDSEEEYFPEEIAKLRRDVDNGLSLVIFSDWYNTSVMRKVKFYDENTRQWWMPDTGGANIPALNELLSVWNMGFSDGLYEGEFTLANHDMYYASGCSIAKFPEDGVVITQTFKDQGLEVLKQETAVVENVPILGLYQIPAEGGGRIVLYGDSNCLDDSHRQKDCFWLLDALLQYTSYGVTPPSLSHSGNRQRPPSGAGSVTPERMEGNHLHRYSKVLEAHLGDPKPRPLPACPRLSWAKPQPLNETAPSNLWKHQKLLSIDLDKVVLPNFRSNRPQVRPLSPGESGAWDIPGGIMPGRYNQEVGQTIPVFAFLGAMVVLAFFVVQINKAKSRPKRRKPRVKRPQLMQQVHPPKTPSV

[2] = tested on: Liver; assay: Inhibition of cholesterol synthesis in rat liver; type: functional, tissue-based
[3] = tested on: Mus musculus; assay: Antilipogenic activity in CD1 mouse assessed as inhibition of fatty acid synthetic pathway at 30 mg/kg, ip every 6 hrs for 24 hrs; type: functional; design: scale not given: the % may be the effect or the level left; details: route intraperitoneal
Method in brief: (§1)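 Male CD1 mice, n = 5 per group, given 10 or 30 mg/kg/dose intraperitoneally every 6 h for 24 h (acute 24 h efficacy). Hepatic HMG-CoA synthase, fatty acid synthase and LDL receptor gene expression were measured in liver tissue samples. Cholesterol and fatty acid synthetic pathway activity was measured in the animals.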

[4] = tested on: Mus musculus; assay: Antilipogenic activity in CD1 mouse assessed as reduction of HMG-CoA synthase gene expression at 30 mg/kg, ip every 6 hrs for 24 hrs; type: functional; design: scale not given: the % may be the effect or the level left; details: route intraperitoneal; method in brief: as §1
[5] = tested on: HepG2; assay: Inhibition of LDL receptor gene expression in HepG2 cells; type: functional, cell-based; details: Homo sapiens
[6] = tested on: Mus musculus; assay: Antilipogenic activity in CD1 mouse assessed as reduction of fatty acid synthase gene expression at 10 mg/kg, ip every 6 hrs for 24 hrs; type: functional; design: scale not given: the % may be the effect or the level left; details: route intraperitoneal; method in brief: as §1
[7] = tested on: HepG2; assay: Inhibition of fatty acid synthesis in HepG2 cells at 10 uM; type: functional; details: Homo sapiens
[8] = tested on: Hepatocyte; assay: Reduction of fatty acid synthase expression in mouse hepatocytes; type: functional, cell-based
[9] = tested on: HepG2; assay: Inhibition of cholesterol synthesis in HepG2 cells; type: functional, cell-based; details: Homo sapiens
[10] = tested on: HepG2; assay: Inhibition of nuclear translocation of SREBP in HepG2 cells at 10 uM; type: functional, cell-based; details: Homo sapiens
Method in brief: (§2)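 Hep-G2 human liver cells in culture were treated at 10 µM. SREBP proteolytic processing and nuclear translocation were then assessed.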

[11] = tested on: Liver; assay: Reduction of fatty acid synthase expression in mouse liver; type: functional, tissue-based
[12] = target: Urokinase-type plasminogen activator (Homo sapiens, UniProt P00749); assay: Inhibition of urokinase
[13] = tested on: HepG2; assay: Inhibition of proteolytic processing of SREBP in HepG2 cells at 10 uM; type: functional, cell-based; details: Homo sapiens; method in brief: as §2
[14] = target: Low-density lipoprotein receptor (Homo sapiens) (UniProt P01130); assay: Inhibition of LDL receptor-mediated LDL internalization in HepG2 cells; type: cell-based
Sequence of Low-density lipoprotein receptor (Homo sapiens) (P01130 whole entry): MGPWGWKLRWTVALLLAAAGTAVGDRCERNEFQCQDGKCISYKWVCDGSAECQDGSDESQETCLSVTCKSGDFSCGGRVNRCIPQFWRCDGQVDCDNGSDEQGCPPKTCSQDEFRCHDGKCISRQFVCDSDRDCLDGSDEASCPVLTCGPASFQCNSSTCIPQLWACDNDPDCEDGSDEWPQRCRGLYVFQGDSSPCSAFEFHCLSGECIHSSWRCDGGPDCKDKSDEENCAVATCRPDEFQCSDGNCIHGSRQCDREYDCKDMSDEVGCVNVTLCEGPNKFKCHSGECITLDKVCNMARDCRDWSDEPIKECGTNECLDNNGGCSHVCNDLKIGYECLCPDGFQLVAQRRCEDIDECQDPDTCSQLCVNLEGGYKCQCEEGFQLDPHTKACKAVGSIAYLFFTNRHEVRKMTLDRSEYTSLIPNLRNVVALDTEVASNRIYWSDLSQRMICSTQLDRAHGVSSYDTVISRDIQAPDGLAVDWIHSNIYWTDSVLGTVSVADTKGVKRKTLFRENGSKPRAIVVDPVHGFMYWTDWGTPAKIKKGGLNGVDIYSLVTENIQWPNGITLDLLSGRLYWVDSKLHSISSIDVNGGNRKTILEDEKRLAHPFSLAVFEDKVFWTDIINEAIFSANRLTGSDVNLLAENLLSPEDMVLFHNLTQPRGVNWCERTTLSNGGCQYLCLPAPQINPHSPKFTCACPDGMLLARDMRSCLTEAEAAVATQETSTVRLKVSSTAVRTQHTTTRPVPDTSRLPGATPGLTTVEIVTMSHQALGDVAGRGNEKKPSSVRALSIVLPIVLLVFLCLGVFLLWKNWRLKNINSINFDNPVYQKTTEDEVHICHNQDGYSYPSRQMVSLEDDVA

[15] = tested on: Mus musculus; assay: Antilipogenic activity in CD1 mouse assessed as inhibition of cholesterol synthetic pathway at 30 mg/kg, ip every 6 hrs for 24 hrs; type: functional; design: scale not given: the % may be the effect or the level left; details: route intraperitoneal; method in brief: as §1
[16] = tested on: Mus musculus; assay: Antilipogenic activity in CD1 mouse assessed as reduction of fatty acid synthase gene expression at 30 mg/kg, ip every 6 hrs for 24 hrs; type: functional; design: scale not given: the % may be the effect or the level left; details: route intraperitoneal; method in brief: as §1
[17] = tested on: Mus musculus; assay: Antilipogenic activity in CD1 mouse assessed as reduction of LDL receptor gene expression at 30 mg/kg, ip every 6 hrs for 24 hrs; type: functional; design: scale not given: the % may be the effect or the level left; details: route intraperitoneal; method in brief: as §1
[18] = Oral bioavailability in rat; type: ADME, organism-based; details: in vivo
[19] = tested on: Mus musculus; assay: Antilipogenic activity in CD1 mouse assessed as inhibition of fatty acid synthetic pathway at 10 mg/kg, ip every 6 hrs for 24 hrs; type: functional; design: scale not given: the % may be the effect or the level left; details: route intraperitoneal; method in brief: as §1
[20] = target: Coagulation factor X (Homo sapiens, UniProt P00742); assay: Inhibition of factor 10a
Sequence of Coagulation factor X (P00742 41-179 limits assumed): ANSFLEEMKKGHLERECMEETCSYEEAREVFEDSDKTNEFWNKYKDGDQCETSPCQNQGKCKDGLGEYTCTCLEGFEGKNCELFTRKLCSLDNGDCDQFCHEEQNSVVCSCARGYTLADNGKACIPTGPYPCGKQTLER
Sequence of Coagulation factor X (P00742 235-488 limits assumed): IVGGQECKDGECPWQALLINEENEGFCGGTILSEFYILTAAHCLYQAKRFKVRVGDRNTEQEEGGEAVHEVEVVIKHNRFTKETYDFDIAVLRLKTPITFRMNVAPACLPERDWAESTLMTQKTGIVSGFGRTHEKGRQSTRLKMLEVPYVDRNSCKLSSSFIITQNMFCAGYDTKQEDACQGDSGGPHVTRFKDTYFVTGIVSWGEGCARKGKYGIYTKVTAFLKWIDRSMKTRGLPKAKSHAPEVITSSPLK

[21] = tested on: Liver; assay: Inhibition of fatty acid synthesis in rat liver at 10 uM; type: functional
[22] = tested on: Liver; assay: Reduction of HMG-CoA synthase expression in mouse liver; type: functional, tissue-based
[23] = tested on: Mus musculus; assay: Antilipogenic activity in CD1 mouse assessed as reduction of HMG-CoA synthase gene expression at 10 mg/kg, ip every 6 hrs for 24 hrs; type: functional; design: scale not given: the % may be the effect or the level left; details: route intraperitoneal; method in brief: as §1
[24] = tested on: Mus musculus; assay: Antilipogenic activity in CD1 mouse assessed as inhibition of cholesterol synthetic pathway at 10 mg/kg, ip every 6 hrs for 24 hrs; type: functional; design: scale not given: the % may be the effect or the level left; details: route intraperitoneal; method in brief: as §1
[25] = Plasma clearance in rat; type: ADME, organism-based
[26] = tested on: Hep-G2 (Homo sapiens); assay: Reduction of HMG-CoA synthase expression in human Hep-G2 cells

- IC50 [1]: > 5000 nM
Structure (SMILES): CC(C)Oc1ccc(C(=O)N(Cc2ccccc2Cl)C2CCNC2)cc1 (centres undefined)

- IC50 [1]: 1400 nM
Structure (SMILES): CC(C)Oc1ccc(C(=O)N(CCc2ccccc2Cl)C2CCNC2)cc1 (centres undefined)

- IC50 [1]: 590 nM
Structure (SMILES): O=C(c1ccc(OCc2ccccc2)cc1)N(CCc1ccccc1Cl)C1CCNC1 (centres undefined)

- IC50 [1]: 510 nM
Structure (SMILES): O=C(c1ccc(OCc2ccccc2)cc1)N(CCc1cccc(Cl)c1)C1CCNC1 (centres undefined)

- IC50 [1]: > 30000 nM
Structure (SMILES): CC(C)Oc1ccc(C(=O)N(CCc2ccccc2Cl)C2CCSC2)cc1 (centres undefined)

- IC50 [1]: 9000 nM
Structure (SMILES): CC(C)Oc1ccc(C(=O)N(CCc2ccccc2F)C2CCNC2)cc1 (centres undefined)

- IC50 [1]: 3700 nM
Structure (SMILES): CCN(CC)Cc1ccc(C(=O)N(CCc2ccc(Cl)cc2)C2CCNC2)cc1 (centres undefined)

- IC50 [1]: > 30000 nM
Structure (SMILES): CC(C)Oc1ccc(C(=O)N(CCc2ccccc2Cl)C2CCN(C)C2)cc1 (centres undefined)

- IC50 [1]: 430 nM
Structure (SMILES): CCN(CC)Cc1ccc(C(=O)N(CCc2c(Cl)cccc2Cl)C2CCNC2)cc1 (centres undefined)

- IC50 [1]: > 30000 nM
Structure (SMILES): CC(C)Oc1ccc(C(=O)N(CCc2ccccc2Cl)C2CCN(C=O)C2)cc1 (centres undefined)

- IC50 [1]: 9600 nM
Structure (SMILES): CC(C)Oc1ccc(C(=O)N(CCc2cccc(Cl)c2)C2CCNC2)cc1 (centres undefined)

- IC50 [1]: 840 nM
Structure (SMILES): CCN(CC)Cc1ccc(C(=O)N(CCc2ccccc2Cl)C2CCNC2)cc1 (centres undefined)

- IC50 [1]: > 30000 nM
Structure (SMILES): CC(C)Oc1ccc(C(=O)N(CCc2ccccc2Cl)C2CNC2)cc1

- IC50 [1]: > 30000 nM
Structure (SMILES): CC(C)Oc1ccc(C(=O)N(CCc2ccccc2Cl)C2CCCNC2)cc1 (centres undefined)

The remaining lines, values behind:

Structure (SMILES): COc1ccccc1CCN(C(=O)c1ccc(CN2CCCC(c3ccccc3C)C2)cc1)C1CCNC1 (centres undefined)
- IC50 [1]: 37 nM

Structure (SMILES): O=C(c1ccc(CN2CCCCC2)cc1)N(CCc1ccccc1Cl)C1CCOC1 (centres undefined)
- IC50 [1]: > 30000 nM

Structure (SMILES): CCN(CC)Cc1ccc(C(=O)N(CCc2ccccc2OC)[C@@H]2CCNC2)cc1
- EC50 [2]: 600 nM
- Activity [3]: 80%
- Activity [4]: >80%
- Activity [5]: Active
- Activity [6]: 50%
- inhibition at 10 µM [7]: 43%
- EC50 [8]: 2000 nM
- EC50 [9]: 600 nM
- Activity [10]: Active
- EC50 [11]: 2000 nM
- IC50 [12]: 50000 nM
- Activity [13]: Active
- Activity [14]: Active
- Activity [15]: 80%
- Activity [16]: 75%
- Activity [17]: 35%
- bioavailability [18]: 5%
- IC50 [1]: 170 nM
- Activity [19]: 50%
- IC50 [20]: 100000 nM
- inhibition at 10 µM [21]: 43%
- EC50 [22]: 300 nM
- Activity [23]: >80%
- Activity [24]: 50%
- clearance [25]: 75 mL/min/kg
- EC50 [26]: 300 nM

Structure (SMILES): CCN(CC)Cc1ccc(C(=O)N(CCc2ccccc2C)C2CCNC2)cc1 (centres undefined)
- IC50 [1]: 1600 nM

Structure (SMILES): COc1ccccc1CCN(C(=O)c1ccc(CN2CC3CCC2C3)cc1)C1CCNC1 (centres undefined)
- IC50 [1]: 95 nM

Structure (SMILES): CCOc1ccccc1CCN(C(=O)c1ccc(CN(CC)CC)cc1)C1CCNC1 (centres undefined)
- IC50 [1]: 16000 nM

Structure (SMILES): CCN(CC)Cc1ccc(C(=O)N(CCc2ccccc2OC)[C@H]2CCNC2)cc1
- IC50 [1]: 970 nM

Structure (SMILES): COc1ccccc1CCN(C(=O)c1ccc(CN2CCCC(C(N)=O)C2)cc1)C1CCNC1 (centres undefined)
- IC50 [1]: 160 nM

Structure (SMILES): CCN(CC)Cc1ccc(C(=O)N(CCc2ccccc2OC)C2CCNC2)cc1 (centres undefined)
- IC50 [1]: 540 nM

Structure (SMILES): Cc1ccccc1C1CCCN(Cc2ccc(C(=O)N(CCc3ccccc3Cl)C3CCNC3)cc2)C1 (centres undefined)
- IC50 [1]: 8 nM

Structure (SMILES): COc1ccccc1CCN(C(=O)c1ccc(CN[C@H]2CCCC[C@@H]2O)cc1)C1CCNC1 (some centres undefined)
- IC50 [1]: 100 nM

Structure (SMILES): COc1ccccc1CCN(C(=O)c1ccc(OCc2ccccc2)cc1)C1CCNC1 (centres undefined)
- IC50 [1]: 310 nM

Structure (SMILES): COc1ccccc1CCN(C(=O)c1ccc(CN2CC3CCCC2C3)cc1)C1CCNC1 (centres undefined)
- IC50 [1]: 29 nM

Structure (SMILES): COc1ccccc1CCN(C(=O)c1ccc(CN2CCCCC2)cc1)C1CCNC1 (centres undefined)
- IC50 [1]: 250 nM

Structure (SMILES): COC[C@@H]1CCCN1Cc1ccc(C(=O)N(CCc2ccccc2OC)C2CCNC2)cc1 (some centres undefined)
- IC50 [1]: 140 nM
